The record followed here is ChEMBL document CHEMBL4033649, “Discovery of tetrahydrocarbazoles as dual pERK and pRb inhibitors” (Eur J Med Chem, 2017).

Molecules are shown by their SMILES.

The nature of this test: Inhibition of ERK phosphorylation in human MDA-MB-231 cells after 1 hr. The class given is cell-based. The method in brief:
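MDA-MB-231 cells (25,000/well) grown 24 h, serum-starved 6 h, then exposed to compound 1 h (screen at 10 μM, n=3; dose-response for IC50). Cells fixed in 3.7% formaldehyde, permeabilized with 0.1% Triton X, immunostained with phospho-p44/p42 MAPK (T202/Y204) antibody plus anti-rabbit IgG secondary; TMB colour read by absorbance.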

For `COc1cccc(C(=O)NC2CCc3c([nH]c4ccccc34)C2)c1` (stereo unspecified), the IC50 (Homo sapiens, MDA-MB-231, 1 h) worked out at 9 µM.

For the setting “Homo sapiens, MDA-MB-231, 1 h”, `O=S(=O)(NC1CCc2c([nH]c3ccccc23)C1)c1cccnc1` (stereo unspecified) had an IC50 of 69.9 µM. Same read-out and setting: in the case of `Cc1ccc(CNC2CCc3c([nH]c4ccc(C)cc34)C2)cc1` (stereo unspecified) it was 4.6 µM; in that of `c1ccc2c3c([nH]c2c1)CC(NC1CCCCC1)CC3` (stereo unspecified), 7 µM. `c1ccc2c3c([nH]c2c1)CC(NC1CCOCC1)CC3` (stereo unspecified) came in with an IC50 (Homo sapiens, MDA-MB-231, 1 h) of more than 100 µM. The same measure, in the same setting: for `N#Cc1ccc(S(=O)(=O)NC2CCc3c([nH]c4ccccc34)C2)cc1` (stereo unspecified) the value was 7 µM; for `O=S(=O)(NC1CCc2c([nH]c3ccccc23)C1)c1ccc(F)cc1` (stereo unspecified), 7.5 µM. Same read-out and setting: in the case of `O=S(=O)(NC1CCCc2c1[nH]c1ccccc21)c1ccc(F)cc1` (stereo unspecified) it was more than 100 µM. In turn, `Cc1ccc2[nH]c3c(c2c1)CCC(NC1CCC(C)C1)C3` (stereo unspecified) [listing 1 of 2 here] came in with an IC50 of 5.5 µM. As for `c1ccc2c3c([nH]c2c1)C(NC1CCCC1)CCC3` (stereo unspecified) [listing 1 of 2 here], under “Homo sapiens, MDA-MB-231, 1 h”, the IC50 was found to be 21 µM. Same read-out and setting: in the case of `O=C(NC1CCc2c([nH]c3ccccc23)C1)c1cccc(F)c1` (stereo unspecified) it was 8.1 µM.

Compound `c1ccc2c3c([nH]c2c1)C(NC1CCCC1)CCC3` (stereo unspecified) [listing 2 of 2 here] yielded an IC50 of 30 µM. `CC1CCC(NC2CCCc3c2[nH]c2ccccc32)C1` (stereo unspecified) yielded an IC50 (Homo sapiens, MDA-MB-231, 1 h) of 3 µM. `Cc1ccc2[nH]c3c(c2c1)CCC(NCc1ccccc1)C3` (stereo unspecified) showed an IC50 (Homo sapiens, MDA-MB-231, 1 h) of 5.5 µM. The same measure, in the same setting: in the case of `N#Cc1ccc(S(=O)(=O)NC2CCCc3c2[nH]c2ccccc32)cc1` (stereo unspecified) it was more than 100 µM; in that of `c1ccc(CNC2CCc3c([nH]c4ccccc34)C2)cc1` (stereo unspecified), 6.11 µM.

For the compound `CC1CCC(NC2CCCc3c2[nH]c2ccc([N+](=O)[O-])cc32)C1` (stereo unspecified), 5.52 µM corresponded to half-maximal inhibition (Homo sapiens, MDA-MB-231, 1 h) (IC50). This IC50 and that of the compound before are within 1.5-fold of each other. Take `CC1CCC(NC2CCc3c([nH]c4ccccc34)C2)C1` (stereo unspecified): where the note is “Homo sapiens, MDA-MB-231, 1 h”, the IC50 is more than 30 µM. Still for that read-out and setting: in the case of `c1ccc2c3c([nH]c2c1)CC(NC1CCCC1)CC3` (stereo unspecified) it was 21 µM; in that of `CNC(=O)c1cc(Oc2ccc(NC(=O)Nc3ccc(Cl)c(C(F)(F)F)c3)cc2)ccn1` [SORAFENIB], 0.063 µM. `Cc1ccc2[nH]c3c(c2c1)CCC(NC1CCC(C)C1)C3` (stereo unspecified) [listing 2 of 2 here]: where the note is “Homo sapiens, MDA-MB-231, 1 h”, the IC50 is 6 µM. Regarding `O=S(=O)(NC1CCCc2c1[nH]c1ccccc21)c1cccnc1` (stereo unspecified), the IC50 (Homo sapiens, MDA-MB-231, 1 h) is more than 100 µM. Under “Homo sapiens, MDA-MB-231, 1 h”, `c1ccc2c3c([nH]c2c1)C(NC1CCCCC1)CCC3` (stereo unspecified) gave an IC50 of 9 µM. The same measure, in the same setting: for `O=C(NC1CCc2c([nH]c3ccccc23)C1)c1ccccc1F` (stereo unspecified) the value was 29.7 µM; for `Cc1ccc(CNC2CCc3c(n(C)c4ccccc34)C2)cc1` (stereo unspecified), 4.4 µM.

In turn, `Cc1ccc(CNC2CCc3c([nH]c4ccccc34)C2)cc1` (stereo unspecified) registered an IC50 (Homo sapiens, MDA-MB-231, 1 h) of 3.62 µM. This IC50 and that of the compound before are within 1.5-fold of each other.

One may read the IC50 as the midpoint of a concentration-inhibition curve. Lower therefore signals greater potency.
